Source: ChEMBL document CHEMBL1126794, “2-(Quinuclidin-3-yl)pyrido[4,3-b]indol-1-ones and isoquinolin-1-ones. Potent conformationally restricted 5-HT3 receptor antagonists” (J Med Chem, 1993)

What was measured:
[1] = molecular target: T1, Serotonin 3 (5-HT3) receptor (Rattus norvegicus, UniProt P35563+Q9JJ16); assay: Binding affinity against 5-hydroxytryptamine 3 (5-HT3) receptor in rat brain cortical membranes using radioligand [3H]quipazine; assay type: cell membranes
T1 sequence (P35563 whole entry): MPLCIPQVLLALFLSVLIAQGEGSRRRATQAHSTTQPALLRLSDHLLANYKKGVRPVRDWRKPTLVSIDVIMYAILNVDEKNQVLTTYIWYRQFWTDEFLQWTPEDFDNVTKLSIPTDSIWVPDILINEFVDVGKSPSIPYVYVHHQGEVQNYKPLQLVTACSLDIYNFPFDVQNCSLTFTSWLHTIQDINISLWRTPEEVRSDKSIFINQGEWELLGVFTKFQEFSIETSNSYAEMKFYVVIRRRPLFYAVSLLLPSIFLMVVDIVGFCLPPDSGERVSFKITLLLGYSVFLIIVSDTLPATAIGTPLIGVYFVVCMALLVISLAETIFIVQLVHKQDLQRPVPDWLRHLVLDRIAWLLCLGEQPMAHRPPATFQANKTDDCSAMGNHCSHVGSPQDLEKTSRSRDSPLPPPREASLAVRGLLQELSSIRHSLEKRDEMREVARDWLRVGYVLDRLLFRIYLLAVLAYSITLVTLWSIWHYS
T1 sequence (Q9JJ16 whole entry): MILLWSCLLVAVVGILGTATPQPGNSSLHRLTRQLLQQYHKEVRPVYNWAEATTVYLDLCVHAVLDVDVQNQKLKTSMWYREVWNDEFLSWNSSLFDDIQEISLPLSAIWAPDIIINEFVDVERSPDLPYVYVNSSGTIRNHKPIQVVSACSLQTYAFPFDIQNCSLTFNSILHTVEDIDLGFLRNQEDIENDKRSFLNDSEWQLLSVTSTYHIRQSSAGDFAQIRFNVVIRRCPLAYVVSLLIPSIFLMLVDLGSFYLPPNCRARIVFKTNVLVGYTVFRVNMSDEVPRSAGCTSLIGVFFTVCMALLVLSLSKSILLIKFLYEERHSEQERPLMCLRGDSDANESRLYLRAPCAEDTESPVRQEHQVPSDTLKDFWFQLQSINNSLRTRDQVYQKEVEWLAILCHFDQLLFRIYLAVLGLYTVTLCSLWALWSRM
How it was run: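 Rat cerebral cortex membranes, washed in 50 mM Tris pH 7.4, incubated 45 min at 25 °C in Tris-Krebs buffer pH 7.4 with 0.3–0.7 nM [3H]quipazine plus 0.1 μM paroxetine. Ten test concentrations from 1e-12 to 1e-4 M. Nonspecific binding defined with 1.0 μM racemic zacopride. Filtration, scintillation counting, IC50 by iterative fit, Ki by Cheng-Prusoff. Means of ≥3 determinations, or of two.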

Rattus norvegicus [2] = assay: Potency to inhibit bradycardiac effect measured by Von Bezold-Jarisch assay in 4 anesthetized rats; assay type: functional
How it was run: (§1)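 Male Sprague-Dawley rats, 250–380 g, under urethane (1.5 g/kg ip), with cannulated trachea and femoral veins; heart rate recorded by ECG. Lowest consistent bradycardic dose of 2-methyl-5-HT titrated iv, then given every 12 min. Increasing iv doses given 5 min before each challenge, with saline vehicle group.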

Rattus norvegicus [3] = assay: Potency to inhibit bradycardiac effect measured by Von Bezold-Jarisch assay in 8 anesthetized rats; assay type: functional; conditions: read-out: ID50 (the source's name); how it was run: as §1
Rattus norvegicus [4] = assay: Potency to inhibit bradycardiac effect measured by Von Bezold-Jarisch assay in 9 anesthetized rats; assay type: functional; design: ID50: unit not given here; how it was run: as §1
Rattus norvegicus [5] = assay: Potency to inhibit bradycardiac effect measured by Von Bezold-Jarisch assay in 5 anesthetized rats; assay type: functional; conditions: read-out: ID50 (the source's name); how it was run: as §1

Compound | Ki [1] | further results
Cl.O=c1c2cccc3c2c(cn1[C@H]1CN2CCC1CC2)CCC3 | 7.94 nM | ID50 (Rattus norvegicus [2]): 2 pKi
CN1[C@@H]2CC[C@H]1C[C@@H](OC(=O)c1c[nH]c3ccccc13)C2 [TROPISETRON] | 2 nM | ED50 (Rattus norvegicus [3]): 0.4 µg/kg
CCc1cccc2c(=O)n([C@@H]3CN4CCC3CC4)ccc12.Cl | 0.2 nM | ED50 (Rattus norvegicus [3]): 0.13 µg/kg
O=C(N[C@@H]1CN2CCC1CC2)c1cccc2c1CCCC2 | 200 nM | –
O=c1c2cccc3c2c(cn1[C@H]1CN2CCC1CC2)CC3 | 25.1 nM | –
O=C(NC1CN2CCC1CC2)c1c2n(c3ccccc13)CCCC2 (stereo unspecified) | 2.51 nM | –
Cl.O=c1c2cccc3c2c(cn1[C@@H]1CN2CCC1CC2)CCC3 | 0.158 nM | ID50 (Rattus norvegicus [4]): 0.1
O=c1c2c3ccccc3n3c2c(cn1[C@H]1CN2CCC1CC2)CCC3 | – | ED50 (Rattus norvegicus [5]): > 2.41 µg/kg
O=C1c2cccc3c2[C@@H](CCC3)CN1C1CN2CCC1CC2 (mixture of isomers) | 0.316 nM | –
CCc1cccc(C(=O)N[C@@H]2CN3CCC2CC3)c1C | 501 nM | –
COc1cccc2c(=O)n([C@@H]3CN4CCC3CC4)ccc12.Cl | 0.158 nM | ED50 (Rattus norvegicus [3]): 0.03 µg/kg
